The subject of test [1] is Staphylococcus aureus. The test can be described thus: In vitro antibacterial activity against methicillin resistant Staphylococcus aureus ATCC 33591 (S. a. 019). The test is classed as functional. The gist of the method:
(§1)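 Broth microdilution MIC per NCCLS guidelines in Mueller Hinton medium. Doubling dilutions from 256 to 1 μg/mL, inoculum (1–5) × 10⁵ CFU/mL, incubated overnight in ambient air at 35 °C. MIC is the lowest concentration giving complete growth inhibition. Linezolid and vancomycin served as controls.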

The subject of test [2] is Mus musculus. The test can be described thus: In vivo antibacterial activity in a murine systemic infection model. Type of test: functional. The method, boiled down: (§2)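 Female Swiss Albino mice (22–25 g, n = 6) were infected intraperitoneally with 0.5 mL S. aureus ATCC 29213. The inoculum was grown 2–3 h at 35 °C in BHI broth and adjusted to 100 × LD50 in 5% hog gastric mucin. Compound was suspended in 0.25% carboxymethyl cellulose and given orally 1 and 6 h post-infection; controls received saline. Cumulative mortality was scored over 48 h, and ED50 was derived by linear regression.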

The test system of test [3] is Enterococcus faecalis. The test can be described thus: In vitro antibacterial activity against Enterococcus faecalis NCTC 12201 (E. f. 153) vancomycin resistant. Type of test: functional. The method, boiled down: as §1
Test [4] relates to Enterococcus faecalis. The test can be described thus: In vitro antibacterial activity against Enterococcus faecalis ATCC 29212 (E. f. 034) vancomycin sensitive. Type of test: functional. The method, boiled down: as §1
Test [5] concerns Staphylococcus aureus. The test can be described thus: In vitro antibacterial activity against Staphylococcus aureus ATCC 49951 (S. a. 213). Type of test: functional. The method, boiled down:
as §1

The test system of test [6] is Staphylococcus aureus. The test can be described thus: In vitro antibacterial activity against Staphylococcus aureus ATCC 29213 (S. a. 035). The test is classed as functional. The gist of the method:
(§3)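 Broth microdilution per NCCLS guidelines in Mueller Hinton medium. Doubling dilutions 256–1 μg/mL; inoculum (1–5) × 10⁵ CFU/mL; plates incubated overnight at 35 °C in ambient air. MIC read as the lowest concentration giving complete growth inhibition. Linezolid and vancomycin served as controls.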

The test system of test [7] is Enterococcus faecium. The test can be described thus: In vitro antibacterial activity against Enterococcus faecium ATCC 12202 (E.fm 154) vancomycin resistant. Type of test: functional, enterococcus fecium. The gist of the method:
as §1

The test system of test [8] is Mus musculus. As to the kind of experiment: In vivo antibacterial activity in a murine systemic infection model (95%confidence limits). Type of test: functional. The gist of the method: as §2
Test [9] has as its system Enterococcus faecalis. As to the kind of experiment: In vitro antibacterial activity against Enterococcus faecalis ATCC 29212 (E. f. 153) vancomycin sensitive. Type of test: functional. The gist of the method:
as §3

Test [10] deals with Enterococcus faecium. As to the kind of experiment: In vitro antibacterial activity against Enterococcus faecium ATCC 12202 (E.fm 154) vancomycin resistant.

Molecules are shown by their SMILES. In brackets after ≈: the same amount, converted by molar mass.

Consider `CC(=O)NC[C@H]1CN(c2cc(F)c3c(c2)OC[C@@H]2CCCN32)C(=O)O1`, for which the MIC was determined as 1 µg/mL (≈ 2.86 µM) in test [1]; 2 µg/mL (≈ 5.72 µM) in [3]; 2 µg/mL (≈ 5.72 µM) in test [4]; 2 µg/mL (≈ 5.72 µM) in [5]; 2 µg/mL (≈ 5.72 µM) in [6]; 4 µg/mL (≈ 11.4 µM) in test [7]. In [2], the 50% effect level (ED50) was put at a dose of 8.6 mg/kg.

Regarding `CO/C(S)=N\C[C@H]1CN(c2cc(F)c3c(c2)OC[C@@H]2CCCN32)C(=O)O1`, the MIC is 0.5 µg/mL (≈ 1.31 µM) in test [1]; 0.5 µg/mL (≈ 1.31 µM) in test [4]; 1 µg/mL (≈ 2.62 µM) in test [5]; 1 µg/mL (≈ 2.62 µM) in [6]; 0.5 µg/mL (≈ 1.31 µM) in test [9]; 0.5 µg/mL (≈ 1.31 µM) in test [7]. Besides, the ED50 in [8] was 4.85 mg/kg.

`C=CC(=O)NC[C@H]1CN(c2cc(F)c3c(c2)OC[C@@H]2CCCN32)C(=O)O1`: the MIC in test [1], in test [3], in test [4], in test [5], in test [6] and in [7] was 4 µg/mL (≈ 11.1 µM) throughout. This molecule displayed an ED50 in test [2] of 30 mg/kg.

In the case of `CCC/C(S)=N\C[C@H]1CN(c2cc(F)c3c(c2)OC[C@@H]2CCCN32)C(=O)O1`, the MIC in [1] amounted to 1 µg/mL (≈ 2.54 µM); in test [3], 1 µg/mL (≈ 2.54 µM); in test [4], 1 µg/mL (≈ 2.54 µM); in test [5] it was 2 µg/mL (≈ 5.08 µM); in test [6], 2 µg/mL (≈ 5.08 µM); in test [7], 1 µg/mL (≈ 2.54 µM). In [2], the ED50 was determined as 30 mg/kg.

As for `CC(=O)NC[C@H]1CN(c2ccc(N3CCOCC3)c(F)c2)C(=O)O1` [LINEZOLID], the MIC in test [1] turned out to be 1 µg/mL (≈ 2.96 µM); in [7] it was 2 µg/mL (≈ 5.93 µM). This molecule had an ED50 in test [2] of 3.91 mg/kg.

On to `COC(=O)NC[C@H]1CN(c2cc(F)c3c(c2)OC[C@@H]2CCCN32)C(=O)O1`, for which the MIC in test [1], in test [3], in [4], in test [5], in [6] and in test [7] was 2 µg/mL (≈ 5.47 µM) each time. In [2], this molecule returned an ED50 of 3.3 mg/kg.

With `CC/C(S)=N\C[C@H]1CN(c2cc(F)c3c(c2)OC[C@@H]2CCCN32)C(=O)O1`, the MIC in [1] amounted to 0.5 µg/mL (≈ 1.32 µM); in test [3] it was 0.5 µg/mL (≈ 1.32 µM); in test [4], 0.5 µg/mL (≈ 1.32 µM); in test [5], 0.5 µg/mL (≈ 1.32 µM); in test [6] it was 1 µg/mL (≈ 2.64 µM); in test [7], 0.5 µg/mL (≈ 1.32 µM). The ED50 in test [2] amounted to 30 mg/kg.

`CCC(=O)NC[C@H]1CN(c2cc(F)c3c(c2)OC[C@@H]2CCCN32)C(=O)O1`: the MIC in test [1] worked out at 2 µg/mL (≈ 5.5 µM); in test [3], 8 µg/mL (≈ 22 µM); in test [4], 4 µg/mL (≈ 11 µM); in test [5], 4 µg/mL (≈ 11 µM); in [6] it was 4 µg/mL (≈ 11 µM); in test [7] it was 8 µg/mL (≈ 22 µM). The same molecule registered an ED50 in test [2] of 16 mg/kg.

`C/C(S)=N\C[C@H]1CN(c2cc(F)c3c(c2)OC[C@@H]2CCCN32)C(=O)O1`: the MIC in test [1] was determined as 0.5 µg/mL (≈ 1.37 µM); in test [3], 1 µg/mL (≈ 2.74 µM); in test [4] it was 1 µg/mL (≈ 2.74 µM); in test [5], 0.5 µg/mL (≈ 1.37 µM); in test [6] it was 0.5 µg/mL (≈ 1.37 µM); in test [7], 1 µg/mL (≈ 2.74 µM). The ED50 in [2] was found to be 30 mg/kg.

On to `O=C1O[C@@H](C/N=C/S)CN1c1cc(F)c2c(c1)OC[C@@H]1CCCN21`, for which the minimum inhibitory concentration (MIC) in test [1] came to 1 µg/mL (≈ 2.85 µM); in [3] it was 1 µg/mL (≈ 2.85 µM); in test [4] it was 1 µg/mL (≈ 2.85 µM); in [5], 1 µg/mL (≈ 2.85 µM); in test [6], 1 µg/mL (≈ 2.85 µM); in [7], 2 µg/mL (≈ 5.69 µM). In addition, the ED50 in [2] turned out to be 9.07 mg/kg.

On to `CN[C@H](CC(C)C)C(=O)N[C@H]1C(=O)N[C@@H](CC(N)=O)C(=O)N[C@H]2C(=O)N[C@H]3C(=O)N[C@H](C(=O)N[C@H](C(=O)O)c4cc(O)cc(O)c4-c4cc3ccc4O)[C@H](O)c3ccc(c(Cl)c3)Oc3cc2cc(c3O[C@@H]2O[C@H](CO)[C@@H](O)[C@H](O)[C@H]2O[C@H]2C[C@](C)(N)[C@H](O)[C@H](C)O2)Oc2ccc(cc2Cl)[C@H]1O` [VANCOMYCIN], for which the 50% effect level in [8] (ED50) was put at a dose of 3.93 mg/kg. Moreover, the results for the MIC in test [4], in test [9] and in test [7] were 2 µg/mL (≈ 1.38 µM), 2 µg/mL (≈ 1.38 µM) and above 32 µg/mL, respectively.

With `O=C1CCC(=O)N1C[C@H]1CN(c2cc(F)c3c(c2)OC[C@@H]2CCCN32)C(=O)O1`, the MIC in [1], in test [3], in test [4], in [5], in test [10] and in test [6] was above 32 µg/mL throughout.

Regarding `CS/C(S)=N\C[C@H]1CN(c2cc(F)c3c(c2)OC[C@@H]2CCCN32)C(=O)O1`, the MIC in [1] worked out at 1 µg/mL (≈ 2.52 µM); in test [3] it was 1 µg/mL (≈ 2.52 µM); in [4], 1 µg/mL (≈ 2.52 µM); in [5], 1 µg/mL (≈ 2.52 µM); in test [6], 2 µg/mL (≈ 5.03 µM); in test [9], 1 µg/mL (≈ 2.52 µM). In addition, the 50% effect level in test [8] (ED50) was put at a dose of 30 mg/kg.

Regarding `CCO/C(S)=N\C[C@H]1CN(c2cc(F)c3c(c2)OC[C@@H]2CCCN32)C(=O)O1`, the MIC was determined as 1 µg/mL (≈ 2.53 µM) in [1]; 2 µg/mL (≈ 5.06 µM) in test [4]; 2 µg/mL (≈ 5.06 µM) in test [5]; 2 µg/mL (≈ 5.06 µM) in test [6]; 2 µg/mL (≈ 5.06 µM) in test [9]; 2 µg/mL (≈ 5.06 µM) in test [7].

The values above are taken from ChEMBL document CHEMBL1135766, “Synthesis of conformationally constrained analogues of linezolid: structure-activity relationship (SAR) studies on selected novel tricyclic oxazolidinones” (2002).
